Measured values gathered from unrelated publications.
Compare with care: the assays were run in different laboratories.

C=CCNc1c(O)cc2c(O)c1C[C@@H](C)C[C@H](OC)[C@H](O)[C@@H](C)/C=C(\C)[C@H](OC(N)=O)[C@@H](OC)/C=C\C=C(/C)C(=O)N2  clearance (human, plasma; intravenous, 400 mg/m², patients, infusion): 1630 mL/min
NCCCNCCCCNCCCNc1cc2nc(-c3ccccc3Cl)[nH]c(=O)c2cc1F  LD50 (male Sprague-Dawley rat; oral): > 1000 mg/kg
Nc1nc2[nH]cc(CCc3ccc(C(=O)N[C@@H](CCC(=O)O)C(=O)O)cc3)c2c(=O)[nH]1  clearance (human, plasma; intravenous, 500 mg/m², patients): 81.7 mL/min
NC(=O)[C@@H]1CC(F)(F)CN1C(=O)c1ccc(N2CC(F)(F)C2)c(OCC2CC2)n1  hepatocyte CLint (metabolic stability; human, hepatocytes): 14 µL/min/10⁶ cells
Cc1cc(C)nc(Nc2ncc(C(=O)NCCc3c(C)[nH]c4ccccc34)cn2)c1  microsomal CLint (metabolic stability; rat, liver microsomes; 1 µM): 185 µL/min/mg
COc1ccnc(C(=O)N[C@H]2COC(=O)[C@H](Cc3ccccc3)[C@@H](OC(=O)C(C)C)[C@H](C)OC2=O)c1OCOC(=O)C(C)C  LD50 (rat; oral): > 2000 mg/kg
C[C@H]1COCCN1c1nc(NCc2cccnc2C(F)(F)F)c2cccnc2n1  hepatocyte CLint (metabolic stability; rat, hepatocytes): 5 µL/min/10⁶ cells
N=c1c2c(-c3ccccc3)c(-c3ccccc3)n(Cc3ccccc3)c2ncn1[C@H]1CC[C@H](O)CC1  scaled CLint (metabolic stability; Sprague-Dawley rat, hepatocytes; 1 µM): 19 mL/min/kg
Cc1c(C(=O)Nc2ccc(OC(F)(F)F)cc2)nc(-c2ccc(Cl)cc2Cl)n1-c1ccc(OS(=O)(=O)CCC(F)(F)F)cc1  logD (shake flask; aqueous buffer; pH 7.4): > 4
